The campaign covered roughly 200,000 compounds. About 2,000 (1%) were called active. Only a selection was taken, and actives are over-represented in it overall. A number with no mark means an inactive call.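 How the source made its calls: active means inhibition above the campaign mean inhibition of all tested compounds plus 3 SD (cut at about 20% in these data); inactive means the rest.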

Sequence of Neuropeptide Y receptor type 1 (Homo sapiens) (P25929 whole entry, looked up): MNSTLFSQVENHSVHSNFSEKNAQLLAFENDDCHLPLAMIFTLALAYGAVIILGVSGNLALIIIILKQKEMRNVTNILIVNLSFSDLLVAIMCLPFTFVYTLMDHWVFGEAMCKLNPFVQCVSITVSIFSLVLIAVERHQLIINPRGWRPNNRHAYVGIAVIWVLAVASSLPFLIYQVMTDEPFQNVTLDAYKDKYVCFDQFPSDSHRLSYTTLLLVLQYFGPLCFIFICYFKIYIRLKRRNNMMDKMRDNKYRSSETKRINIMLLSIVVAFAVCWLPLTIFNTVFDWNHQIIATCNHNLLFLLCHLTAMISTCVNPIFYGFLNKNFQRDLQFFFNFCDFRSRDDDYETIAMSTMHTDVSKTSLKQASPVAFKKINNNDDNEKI

This test deals with Neuropeptide Y receptor type 1 (Homo sapiens) (UniProt P25929). In words: NPY-Y1 receptor antagonists, primary screen, cell-based (AID 1040).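 Further: 0% = DMSO wells given NPY plus isoproterenol and 100% = isoproterenol alone without NPY.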 As to conditions: HEK293-CNG Y1 cells, membrane potential fluorescence; at 3.6 µM; hits give high values; NPY at EC95, then isoproterenol. Put shortly:
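Material: HEK293 cells co-expressing NPY Y1 receptor and cyclic-nucleotide gated channel. Timing: compound incubation 1 h at room temperature, readout 45 min post-stimulation. Signal: fluorescence, membrane potential probe.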
As a reminder, the inhibition is the relative decrease from the control value, in per cent. For the compound `COc1ccc(CCNc2nc(-c3cccc(NC(C)=O)c3)cs2)cc1OC`, the inhibition was 6.08%.
Regarding `CCOC(=O)c1[nH]c2c(c1C)C(=O)CC(c1ccc(N(C)C)cc1)C2` (stereo not given), the inhibition was 6.58%.
Regarding `O=C1NC(=Nc2ccc(Cl)cc2)SC1Cc1cccc(Cl)c1Cl` (stereo not given), the inhibition was -1.29%.
Next, `Cc1ccc(N2C(=O)C3N=NN(CC(=O)N4N=C(c5cccc6ccccc56)CC4c4ccccc4)C3C2=O)cc1` (stereo not given): 20.5% (active).
On to `O=C(NCCCN1CCOCC1)c1cnn2c(-c3ccccc3)cc(-c3ccccc3)nc12`, for which the inhibition was 30.1% (active).
With `Cc1ccc(S(=O)(=O)N2CCOCC2)cc1C(=O)NC(=S)N(Cc1ccccc1)C(C)C`, the inhibition was 1.17%.
Regarding `O=C(CN1C2=NCCN2c2ccccc21)c1cccs1`, the inhibition is 3.06%.
For the compound `CCCCCCCCn1c2c(c(=N)c3c1CCC3)CCCC2`, the inhibition is 81.5% (active).
Consider `Cc1ccc(S(=O)(=O)CC(=O)Nc2c(C)n(C)n(-c3ccccc3)c2=O)cc1`, for which the inhibition is 1%.
On to `COC(=O)C1=C(Nc2ccc(OC)cc2)C=C(C)C(C(=O)OC)C1c1ccc(C)cc1` (stereo not given), for which the inhibition was 14.2%.
For `O=C(Nc1ccccc1Cl)c1ccc2nsnc2c1`, the inhibition is 0.69%.
Next, `O=C(Nc1cccc(Cl)c1)c1cc([N+](=O)[O-])ccc1N1CCN(CCO)CC1`: 0.17%; `CCOC(=O)C1CCN(C(=O)/C=C/c2cc(OC)c(OC)c(OC)c2)CC1`: -1.4%.
`OCC1(CCc2ccccc2)CCN(Cc2ccc3nsnc3c2)CC1`: the inhibition is 22.8% (active).
As to `O=C(CN1C(=O)NC2(CCCCCC2)C1=O)NC1CC1`, the inhibition is 0.75%.
Consider `COc1ccc(CN(CC(=O)NC2CCCC2)C(=O)CCC(=O)Nc2cc(C)on2)cc1`, for which the inhibition was 1.61%.
Next, `Cc1c(Cl)c([N+](=O)[O-])nn1CC(=O)NCC1CCCO1` (stereo not given): -5.55%; `O=S(=O)(NCCSc1ccccn1)c1ccc(Cl)cc1`: 7.92%; `O=C(O)CSc1nccc2ccccc12`: 21.7% (active).
Next, `CSc1ccc(S(=O)(=O)NC2CCCCC2)cc1`: -0.27%.
Next, `CCC(=O)c1ccc(N2CCN(C(=O)c3cc([N+](=O)[O-])ccc3F)CC2)c(F)c1`: -2.39%; `CC(C)N(C(=O)CSc1nc(COc2ccccc2)nc2ccccc12)C(C)C`: 3.31%.
Take `CC(C)Cn1cnc2c1c(=O)n(CC(O)c1ccccc1)c(=O)n2CC(C)C` (stereo not given): the inhibition was 20.6% (active).
Turning to `O=c1c2ccccc2c(-c2ccc(F)cc2)nn1-c1ccc(C(F)(F)F)cc1`, the inhibition was 21.4% (active).
Next, `COC(=O)c1ccc(NC(=S)NN2CCOCC2)cc1`: 4.27%.
Next, `CC(=O)NCCC(=O)Nc1nc(C)c(Cc2ccc3c(c2)OCO3)s1`: 3.53%.
For the compound `OCCNCc1cccc(OCc2ccccc2Cl)c1`, the inhibition is 11.2%.
Regarding `COc1ccc(C(=O)NN2C(=O)C3C(c4ccccc4)C=CC(c4ccccc4)C3C2=O)cc1` (stereo not given), the inhibition was 11.3%.
Turning to `COc1ccc(C2Nc3ccccc3C(=O)N2c2ccc(Cl)cc2)cc1Cn1cc([N+](=O)[O-])cn1` (stereo not given), the inhibition is 3.97%.
Next, `CC(C)CNC(=O)COC(=O)c1ccccc1OCC(=O)Nc1ccc(Br)cc1`: 3.51%.
Regarding `Cc1ccc(OCC(=O)N/N=C/c2ccncc2)cc1`, the inhibition was 0.98%.
For the compound `CCC[C@@H]1C[C@@]1(CCC)[C@@H](NC(=O)c1ccccc1)c1ccc(C(=O)OC)cc1`, the inhibition is 6.57%.
Consider `Cc1ccc(-n2nc3c(c2NC(=O)CCC2CCCCC2)CS(=O)C3)cc1` (stereo not given), for which the inhibition is 8.28%.
As to `Cc1nn(Cc2ccccc2)c(C)c1C(=O)NCCN1C(=O)S/C(=C\c2ccc(F)cc2)C1=O`, the inhibition was -0.53%.
For `CC(=O)N(CCCN(C)C)c1nc2ccc(C)cc2s1`, the inhibition was -0.43%.
In the case of `CCCS(=O)(=O)N1CCC(CCOc2ccccc2)(C(=O)OCC)CC1`, the inhibition was 6.41%.
Next, `CCc1ccc(OCC(=O)OCC(=O)c2c(N)n(C)c(=O)n(C)c2=O)cc1`: -0.61%; `O=C(CCC(=O)OCc1ccc(Cl)cc1)Nc1ccccc1`: -2.82%.
As for `O=C1c2ccccc2C(=O)N1c1ccccc1S(=O)C(F)(F)F` (stereo not given), the inhibition was 21.4% (active).
With `Cc1cc(Oc2ccc(Cl)cc2)nc(SCC(=O)c2ccccc2)n1`, the inhibition is 44.4% (active).
Next, `Cc1ccc(-n2nc3cc(Cl)c(NC(=O)c4ccco4)cc3n2)cc1`: -10%; `COc1ccc(/C(=N\O)c2nccc3cc(OC)c(OC)cc23)cc1OC`: 5.85%.
For `COc1ccc(NC(=O)CSc2nc(N)c(-c3ccccc3)c(=O)[nH]2)cc1`, the inhibition is 7.14%.
`OC(COc1ccc(CN2CCSCC2)cc1)CN1CCCCC1` (stereo not given): the inhibition was 6.88%.
To `Cc1cc(O)ccc1-c1cnc2ccccc2n1` belongs -0.67%; to `CCOC(=O)N1CCN(S(=O)(=O)c2ccc(C(=O)Nc3ccc(F)cc3F)cc2)CC1`, 30.3% (active).
Consider `COc1cc2c(cc1/C=C1/NC(=O)N(c3ccccc3)C1=O)OCO2`, for which the inhibition was 6.09%.
For the compound `Cc1nc(-c2ccccc2)cn2c1nc1ccccc12`, the inhibition is 5.56%.
With `O=C(Nc1cccc(F)c1)c1ccc(S(=O)(=O)N2CCCC2)cc1`, the inhibition was -0.82%.
Turning to `Cc1cc(C)cc(C(=O)NC(=S)Nc2ccc3[nH]c(=O)[nH]c3c2)c1`, the inhibition was 6.81%.
Regarding `CCOC1CCCCC1NS(=O)(=O)c1ccc(Cl)cc1` (stereo not given), the inhibition was 21.4% (active).
On to `O=C(N/N=C/c1ccc(Br)o1)c1cncc(Br)c1`, for which the inhibition was 0.31%.
As to `O=C(O)/C(=C/c1cccnc1)NC(=O)c1ccccc1`, the inhibition was -1.58%.
As for `NC(=O)c1ccc(NC(=O)COC(=O)C(Cc2ccccc2)NC(=O)c2ccccc2)cc1` (stereo not given), the inhibition is 4.77%.
`CC(C)C(=O)Nc1oc(-c2ccccc2)cc1C#N`: the inhibition was 3.99%.
`N#Cc1ccc(N2Cc3ccccc3/C2=N/C(=O)Nc2ccc(Cl)cc2)cc1`: the inhibition is -0.16%.
For the compound `COc1ccc(NC(=O)CCNS(=O)(=O)c2ccc3c(c2)c(=O)n(C)c(=O)n3C)cc1OC`, the inhibition is 5.39%.
Regarding `CCS(=O)(=O)Nc1ccc(C2=NN(C(C)=O)C(c3cccs3)C2)cc1` (stereo not given), the inhibition is -0.01%.
With `O=C(CN1CCN(c2ccc(O)cc2)CC1)NC1CCCc2ccccc21` (stereo not given), the inhibition was 4.77%.
For the compound `CC(Nc1nc(N2CCCC2)nc2ccccc12)c1ccccc1` (stereo not given), the inhibition is 32.6% (active).
`O=C(/C=C/c1ccc(OCc2c(F)cccc2Cl)cc1)N1CCOCC1`: the inhibition was 5.45%.
On to `N#Cc1cnn2cc(CCN3CCOCC3)c(-c3ccc(F)cc3)nc12`, for which the inhibition is -1.23%.
To `COc1cc(SC)ccc1C(=O)Nc1cc(C)ccn1` belongs 4.33%; to `c1ccc(-c2ccccc2OCCN2CCCCC2)cc1`, 22.3% (active); to `CCN(CC)S(=O)(=O)c1ccc(Cl)c(NC(=O)c2ccncc2)c1`, 1.54%.
Next, `CN(C)CCSc1nc(N)c2c3c(sc2n1)COC(C)(C)C3`: 1.6%; `CCCN(CC(=O)Nc1ccc(C(N)=O)cc1)CC(=O)Nc1ccccc1C`: -0.18%.
For the compound `COc1ccc(CCN(C(=O)COc2ccccc2)c2nc(-c3ccccc3)cs2)cc1OC`, the inhibition is 37.1% (active).
As to `O=C(c1ccccc1)c1ccc(OCC(O)CN2CCCC2)cc1` (stereo not given), the inhibition is 20.8% (active).
As for `O=C(CN1C(=O)/C(=C\c2ccc(C(F)(F)F)cc2)Sc2ccccc21)NCc1ccco1`, the inhibition is 10.7%.
`CCCc1ccc(OCC(=O)NNC(=S)NC(=O)c2ccco2)cc1`: the inhibition was 10.6%.
For `CC(=O)c1c(C)[nH]c(C(=O)COC(=O)c2cccc(S(=O)(=O)N(C)c3ccccc3)c2)c1C`, the inhibition was 2.37%.
Consider `COc1cc(OC)c(NC(=O)c2ccc(Br)o2)cc1Cl`, for which the inhibition is 0%.
For `CCCSc1nc(NCc2ccco2)c2c3c(sc2n1)COC(C)(CC)C3` (stereo not given), the inhibition was 30.4% (active).
For `Cc1ccc(CSc2nc3[nH]ncc3c(=O)[nH]2)cc1`, the inhibition was 7.17%.
Turning to `Cc1cc(C)nc(SC2CCCCC2NS(=O)(=O)c2ccc(Cl)cc2)n1` (stereo not given), the inhibition is 4.03%.
Turning to `CC(=O)c1cccc(CN2CCC(CO)(Cc3ccccc3)CC2)c1`, the inhibition was 2.21%.
Next, `COc1ccc(OC)c(NC(=O)CSc2nc3cccnc3n2C)c1`: 10.8%; `CCOC(=O)c1nn(-c2cccc(C)c2)cc1C(=O)c1ccccc1`: 22% (active).
Consider `COc1ccc2nc(SCc3ccccc3)nc(C)c2c1`, for which the inhibition was 4.78%.
Regarding `CC1(C)OC(=O)C(=CNC(CO)C(=O)O)C(=O)O1` (stereo not given), the inhibition was 0.88%.
On to `O=C(O)/C=C/c1cn(-c2ccccc2)nc1-c1cccs1`, for which the inhibition was 3.05%.
As to `COCCNc1nc2nonc2nc1N1CCCC1c1nccs1` (stereo not given), the inhibition was 0.14%.
In the case of `O=C(NC(=S)Nc1cccc(-c2ccc(CO)o2)c1)c1cccs1`, the inhibition was 4.06%.
Next, `CCN(CCCNC(=O)CSc1cc(=O)n(C)c2cc(Cl)ccc12)Cc1ccccc1`: 1.58%.
Regarding `COCCCNC(=S)N(Cc1ccccc1)Cc1ccc(F)cc1`, the inhibition is 2.32%.
Take `Cc1cccc2cc(CN(Cc3ccc4c(c3)OCO4)Cc3nnnn3C3CCCC3)c(=O)[nH]c12`: the inhibition was -4.12%.
Regarding `Cc1ccc(Cn2c(NC(=O)c3ccco3)nc3ccccc32)cc1`, the inhibition was 24.1% (active).
With `COc1ccc(CN(C)C(=S)Nc2ccc(Cl)cc2Cl)cc1`, the inhibition is 3.26%.
Take `CC(C[N+](C)(C)C)OC(N)=O` (stereo not given): the inhibition is -2.3%.

For the origin of these results see PubChem BioAssay AID1040 (The Scripps Research Institute Molecular Screening Center, 2008).
